Test results: ChEMBL document CHEMBL4680083, “Identification of Tricyclic Agonists of Sphingosine-1-phosphate Receptor 1 (S1P) Employing Ligand-Based Drug Design” (J Med Chem, 2016)

Experiments:
[1] = molecular target: T1, Sphingosine 1-phosphate receptor 1 (Homo sapiens, UniProt P21453); assay: Agonist activity at human S1P1 expressed in CHO cell membranes assessed as stimulation of [35S]-GTPgamma-S binding measured after 45 mins by liquid scintillation counting method; design: species or system Cell membrane
Method in brief: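 S1P1/CHO cell membranes at 3 μg protein/well with 3-fold compound dilutions. [35S]GTPγS 0.2 nM final, 45 min at room temperature. Filter-plate capture, water washes, scintillation counting. EC50 taken at 50% of each compound's own Ymax.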

[2] = Plasma concentration in Lewis rat at 1 mg/kg, po measured at 4 hr; type: ADME, organism-based; settings: Lewis, plasma
Method in brief: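 Lewis rats received a single oral 1.0 mg/kg dose as solution or suspension in PEG300. Blood was drawn retro-orbitally under isoflurane at 4 h and 24 h, within the blood lymphocyte reduction study. n = 3−4 per group, group mean reported.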

Rattus norvegicus [3] = assay: Reduction in circulating lymphocytes count in Lewis rat blood at 1 mg/kg, po measured at 24 hrs by hematology analyzer based analysis; type: functional; design: scale not given: the % may be the effect or the level left
Method in brief: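 Lewis rats were given an oral dose as a solution or suspension in PEG300, with controls receiving vehicle only. Blood was taken by retro-orbital bleeding under isoflurane at 4 and 24 h. Lymphocytes were counted on a hematology analyzer. Reduction is relative to the vehicle group, averaged over the animals in each group (n = 3−4).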

Rattus norvegicus [4] = assay: Reduction in circulating lymphocytes count in Lewis rat blood assessed as effective dose administered orally measured at 4 to 24 hrs by hematology analyzer based analysis; type: functional; settings: po, time 4-24 hrs
[5] = molecular target: T1, Sphingosine 1-phosphate receptor 1; assay: Agonist activity at human S1P1 assessed as stimulation of cAMP accumulation relative to control; type: functional; settings: filed as agonist
[6] = Protein binding in human assessed as bound fraction; type: ADME; settings: read-out: PB (converted)
[7] = Protein binding in rat assessed as bound fraction; type: ADME; settings: read-out: PB (converted)
[8] = Protein binding in dog assessed as bound fraction; type: ADME, Canis lupus familiaris; settings: read-out: PB (converted)
[9] = Protein binding in monkey assessed as bound fraction; type: ADME, Macaca mulatta; settings: rhesus monkey; read-out: PB (converted)
[10] = molecular target: Voltage-gated inwardly rectifying potassium channel KCNH2 (Homo sapiens, UniProt Q12809); assay: Inhibition of human ERG by patch clamp assay
Homo sapiens = species: Homo sapiens; assay: Inhibition of calcium channel (unknown origin) at 10 uM by patch clamp technique relative to control
[11] = molecular target: T2, Nuclear receptor subfamily 1 group I member 2 (Homo sapiens, UniProt O75469); assay: Transactivation of PXR (unknown origin); type: ADME
T2 sequence (O75469 whole entry): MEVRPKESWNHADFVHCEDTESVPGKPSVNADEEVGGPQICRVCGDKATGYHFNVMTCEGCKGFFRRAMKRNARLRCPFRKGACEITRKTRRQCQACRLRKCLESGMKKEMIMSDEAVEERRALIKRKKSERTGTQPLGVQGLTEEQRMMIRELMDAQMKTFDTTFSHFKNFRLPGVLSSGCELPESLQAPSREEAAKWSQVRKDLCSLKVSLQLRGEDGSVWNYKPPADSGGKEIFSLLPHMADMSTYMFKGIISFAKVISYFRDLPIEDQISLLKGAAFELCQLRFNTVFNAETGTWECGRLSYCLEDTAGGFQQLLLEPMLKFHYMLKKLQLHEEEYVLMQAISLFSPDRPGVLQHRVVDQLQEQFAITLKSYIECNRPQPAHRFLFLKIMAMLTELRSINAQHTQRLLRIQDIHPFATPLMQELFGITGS

Cytochrome P450 1A2 = molecular target: T3, Cytochrome P450 1A2 (Homo sapiens, UniProt P05177); assay: Inhibition of CYP1A2 (unknown origin); type: ADME
T3 sequence (P05177 whole entry): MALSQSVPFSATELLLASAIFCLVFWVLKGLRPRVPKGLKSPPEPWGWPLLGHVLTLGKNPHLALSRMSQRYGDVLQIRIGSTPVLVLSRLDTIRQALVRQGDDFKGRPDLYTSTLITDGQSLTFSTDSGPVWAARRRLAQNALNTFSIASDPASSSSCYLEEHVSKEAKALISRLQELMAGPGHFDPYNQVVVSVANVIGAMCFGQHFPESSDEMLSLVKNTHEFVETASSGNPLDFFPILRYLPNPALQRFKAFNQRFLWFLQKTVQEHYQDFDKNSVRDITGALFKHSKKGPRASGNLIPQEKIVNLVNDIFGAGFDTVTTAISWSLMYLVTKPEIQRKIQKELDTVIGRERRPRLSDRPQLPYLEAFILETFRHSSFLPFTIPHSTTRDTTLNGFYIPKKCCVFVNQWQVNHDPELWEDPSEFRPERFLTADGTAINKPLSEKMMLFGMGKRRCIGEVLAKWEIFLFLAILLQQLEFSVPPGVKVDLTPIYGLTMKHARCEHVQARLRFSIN

Cytochrome P450 2C9 = Cytochrome P450 2C9 (Homo sapiens, UniProt P11712); assay: Inhibition of CYP2C9 (unknown origin); type: ADME
[12] = Permeability of compound at pH 7.7 by PAMPA; type: ADME; settings: read-out: permeability
[13] = Permeability of compound at pH 5.5 by PAMPA; type: ADME; settings: read-out: permeability
[14] = Metabolic stability in human assessed as half-life; type: ADME
[15] = Metabolic stability in rat assessed as half-life; type: ADME
[16] = Metabolic stability in dog assessed as half-life; type: ADME, Canis lupus familiaris
[17] = Cmax in cynomolgus monkey at 0.5 mg/kg, po or 0.5 mg/kg, iv; type: ADME, organism-based, Macaca fascicularis; design: dose 0.5 mg/kg; settings: in vivo
[18] = Tmax in cynomolgus monkey at 0.5 mg/kg, po or 0.5 mg/kg, iv; type: ADME, organism-based, Macaca fascicularis; settings: in vivo
[19] = AUC in rat at 1 mg/kg, po; type: ADME, organism-based; design: dose 1 mg/kg; settings: in vivo
[20] = AUC in dog at 0.1 mg/kg, po; type: ADME, organism-based, Canis lupus familiaris; design: dose 0.1 mg/kg; settings: in vivo
[21] = Half-life in mouse at 5 mg/kg, po or 2 mg/kg, iv; type: ADME, organism-based; settings: in vivo
[22] = Half-life in dog at 0.1 mg/kg, po or 0.1 mg/kg, iv; type: ADME, organism-based, Canis lupus familiaris; settings: in vivo
[23] = Clearance in rat at 1 mg/kg, po or 1 mg/kg, iv; type: ADME, organism-based; settings: in vivo
[24] = Volume of distribution at steady state in mouse at 5 mg/kg, po or 2 mg/kg, iv; type: ADME, organism-based; settings: in vivo, read-out: Vdss
[25] = Volume of distribution at steady state in cynomolgus monkey at 0.5 mg/kg, po or 0.5 mg/kg, iv; type: ADME, organism-based, Macaca fascicularis; settings: in vivo, read-out: Vdss
[26] = Oral bioavailability in mouse at 5 mg/kg; type: ADME, organism-based; settings: in vivo
[27] = Oral bioavailability in rat at 1 mg/kg; type: ADME, organism-based; settings: in vivo
[28] = Oral bioavailability in dog at 0.1 mg/kg; type: ADME, organism-based, Canis lupus familiaris; settings: in vivo
Rattus norvegicus [29] = assay: Antiarthritic activity in Lewis rat model of Complete Freund's adjuvant-induced arthritis assessed as reduction in paw swelling at 0.1 mg/kg, po qd administered for 21 days after CFA injection and measured weekly three times upto day 21 by water displacement plethysmometry; type: functional; design: scale not given: the % may be the effect or the level left; settings: time 21 day
Method in brief: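 Male Lewis rats, 200−225 g, n = 8 per group. Immunized at the tail base with 100 μL of 10 mg/mL ground Mycobacterium butyricum in incomplete Freund's adjuvant. Oral dosing once daily in PEG300 vehicle from the day of immunization for 21 days, at 0.03, 0.1 or 1.0 mg/kg. Dexamethasone 0.1 mg/kg PO QD as positive control. Paw volume by water displacement plethysmometry, day 7 to day 21.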

T1 sequence (P21453 whole entry): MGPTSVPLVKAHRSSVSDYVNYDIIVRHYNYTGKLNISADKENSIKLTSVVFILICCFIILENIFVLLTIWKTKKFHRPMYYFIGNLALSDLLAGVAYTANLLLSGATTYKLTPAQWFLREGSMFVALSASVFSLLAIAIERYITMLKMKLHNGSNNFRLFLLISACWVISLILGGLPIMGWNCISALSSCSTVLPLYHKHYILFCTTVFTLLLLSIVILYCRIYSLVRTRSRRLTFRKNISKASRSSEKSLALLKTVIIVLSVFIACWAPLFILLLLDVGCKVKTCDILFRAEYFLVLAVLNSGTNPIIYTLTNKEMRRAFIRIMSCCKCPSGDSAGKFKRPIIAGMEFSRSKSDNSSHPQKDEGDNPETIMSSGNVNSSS
Cytochrome P450 2C9, sequence (P11712 whole entry): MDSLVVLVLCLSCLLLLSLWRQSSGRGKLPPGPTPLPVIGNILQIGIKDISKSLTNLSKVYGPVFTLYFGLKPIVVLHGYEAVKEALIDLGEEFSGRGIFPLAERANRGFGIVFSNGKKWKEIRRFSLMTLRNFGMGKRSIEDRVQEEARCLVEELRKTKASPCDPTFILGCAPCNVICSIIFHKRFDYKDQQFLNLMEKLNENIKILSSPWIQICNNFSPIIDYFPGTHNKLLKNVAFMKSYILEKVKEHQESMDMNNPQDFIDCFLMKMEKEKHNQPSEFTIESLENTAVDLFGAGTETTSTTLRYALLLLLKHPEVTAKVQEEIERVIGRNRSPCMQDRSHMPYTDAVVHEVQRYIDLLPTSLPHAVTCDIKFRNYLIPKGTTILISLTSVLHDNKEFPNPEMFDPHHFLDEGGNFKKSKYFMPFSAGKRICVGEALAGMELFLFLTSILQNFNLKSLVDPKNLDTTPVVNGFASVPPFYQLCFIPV
Voltage-gated inwardly rectifying potassium channel KCNH2, sequence (Q12809 whole entry): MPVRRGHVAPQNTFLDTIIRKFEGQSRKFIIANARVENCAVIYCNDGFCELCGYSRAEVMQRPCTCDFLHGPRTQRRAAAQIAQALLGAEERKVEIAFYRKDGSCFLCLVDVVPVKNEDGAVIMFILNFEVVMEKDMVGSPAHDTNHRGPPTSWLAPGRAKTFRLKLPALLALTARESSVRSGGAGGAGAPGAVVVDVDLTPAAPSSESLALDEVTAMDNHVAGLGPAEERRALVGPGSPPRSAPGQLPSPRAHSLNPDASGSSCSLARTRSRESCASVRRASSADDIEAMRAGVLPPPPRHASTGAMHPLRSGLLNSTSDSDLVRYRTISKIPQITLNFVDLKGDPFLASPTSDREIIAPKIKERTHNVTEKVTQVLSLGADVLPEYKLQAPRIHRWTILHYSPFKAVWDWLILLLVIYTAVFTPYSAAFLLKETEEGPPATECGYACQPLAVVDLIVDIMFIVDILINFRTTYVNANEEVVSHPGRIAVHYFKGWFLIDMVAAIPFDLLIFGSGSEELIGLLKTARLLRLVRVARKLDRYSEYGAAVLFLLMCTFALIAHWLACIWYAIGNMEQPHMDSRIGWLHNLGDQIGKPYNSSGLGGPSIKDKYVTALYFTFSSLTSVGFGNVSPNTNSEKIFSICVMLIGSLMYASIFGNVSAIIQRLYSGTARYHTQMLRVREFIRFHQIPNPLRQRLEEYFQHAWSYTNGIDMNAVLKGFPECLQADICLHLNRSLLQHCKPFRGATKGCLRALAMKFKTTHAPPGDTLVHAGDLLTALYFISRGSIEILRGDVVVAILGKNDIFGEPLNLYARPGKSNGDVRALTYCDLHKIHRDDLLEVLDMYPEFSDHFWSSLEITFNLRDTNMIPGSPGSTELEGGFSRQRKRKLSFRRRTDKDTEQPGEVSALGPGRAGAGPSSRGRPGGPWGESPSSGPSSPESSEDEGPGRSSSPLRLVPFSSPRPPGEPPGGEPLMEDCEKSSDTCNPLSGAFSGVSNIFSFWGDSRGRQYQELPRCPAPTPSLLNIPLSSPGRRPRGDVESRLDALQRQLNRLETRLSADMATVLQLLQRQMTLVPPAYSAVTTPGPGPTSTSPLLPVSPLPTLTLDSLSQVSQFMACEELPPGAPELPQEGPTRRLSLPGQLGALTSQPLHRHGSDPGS

In the case of `O=C(O)C1CN(Cc2ccc3c(c2)CCc2c-3noc2-c2onc(-c3ccccc3)c2C(F)(F)F)C1`, the EC50 [1] is reported as 0.59 nM, the concentration at 4 h [2] is reported as 55 nM and the Activity (Rattus norvegicus [3]) is reported as 80%. For the same molecule, the ED50 (Rattus norvegicus [4]) was 0.05 mg/kg, the Emax [5] was 93% and the fraction unbound [6] was 0.004. The fraction unbound [7] was 0.004, the fraction unbound [8] was 0.005 and the fraction unbound [9] was 0.005. The IC50 [10] was 2000 nM, the inhibition (Homo sapiens) was 11% and the EC50 [11] was greater than 50000 nM. The IC50 (Cytochrome P450 1A2) was greater than 40000 nM, the IC50 (Cytochrome P450 2C9) was greater than 40000 nM and the Papp [12] was 28 ×10⁻⁶ cm/s. The Papp [13] was 26 ×10⁻⁶ cm/s, the half-life [14] was greater than 2 h and the half-life [15] was greater than 2 h. For the same molecule, the half-life [16] was greater than 2 h, the Cmax [17] was 410 nM and the Tmax [18] was 4 h. For the same molecule, the AUC [19] was 1.5 µM·h, the AUC [20] was 2.3 µM·h and the half-life [21] was 15 h. The half-life [22] was 23.1 h, the clearance [23] was 8.5 mL/min/kg and the Vd [24] was 2.2 L/kg. For the same molecule, the Vd [25] was 3.6 L/kg, the F [26] was 80% and the bioavailability [27] was 43%. The bioavailability [28] was 95% and the Activity (Rattus norvegicus [29]) was greater than 50%.
